Data on 18 sequences can be found in the EternaBench riboswitch data.

Broadly, the apparent Kd is the concentration giving half-maximal binding under the conditions of the assay.

The test system of the series is MS2 coat protein. Description: apparent Kd, MS2 coat protein; higher = weaker binding; RNA-MaP array; tryptophan 2.4 mM where present. In outline: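 Designs on Illumina sequencing-chip clusters, transcribed by stalled E. coli RNA polymerase, were exposed to SNAP-549-labelled MS2 coat protein in doubling steps from 0.7 or 1.5 nM up to 3 µM, without and then with constant ligand. The buffer held 100 mM Tris-HCl pH 7.5, 80 mM KCl, 4 mM MgCl2, BSA, DTT, yeast tRNA and Tween-20. Apparent Kd values are medians of filtered per-cluster binding-curve fits to green signal normalised to red-channel RNA signal and control-cluster median Fmax.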

[1] abbreviates: designed as: OFF switch for tryptophan, no ligand.
Setting [2] is: ligand present: tryptophan, designed as: OFF switch for tryptophan.
The mark [3] stands for this setting: designed as: ON switch for tryptophan, no ligand.
[4] abbreviates: ligand present: tryptophan, designed as: ON switch for tryptophan.

Turning to “AGAUUCGACACGGCCGCCACUUUCAGUGGCUGGUGUCAUGGUGCACAUGAGGAUCACCCAUGUGGAAGGACCGGGUGUUGAGUCU”, the “apparent Kd” value worked out at 12.2 nM under setting [1] and 58.4 nM under setting [2].
As to “UUAUAUACUACGGCCGCCACUGAACAUGAGGAUCACCCAUGUAAUGUUCAGAUUUUUUUUUUUUACAGGACCGGGUAGAAUUAAA”, the “apparent Kd” value by setting is: under setting [3], 159 nM; under setting [4], 133 nM.
Take “AGCAACAAGUCGGCCGCCACUCAAUAAACAUGAGGAUCACCCAUGUAAAUAACAUGAUAAUAAUAGAGGACCGGGACAGUUGCAU”: the “apparent Kd” value reads like this: under setting [3], 14.4 nM; under setting [4], 13 nM.
Turning to “UACAUGAGGAUCACCCAUGUCCCAUGUGAACGAGGACCGGUACGGCCGCCACUCGACCGAGGCGGCACAUGAGGAUCACCCGCAU”, the “apparent Kd” value stood at 736 nM under setting [3] and 1580 nM under setting [4].
As for “UGGGUCGGAUGAGUAAAUUGUCGGACUCAUCGAGGACCGGUACGGCCGCCACUCGGUUGUACAUGAGGAUCACCCAUGUCAGGGU”, the “apparent Kd” value was 364 nM under setting [3] and 223 nM under setting [4].
Take “AAUGUGAAGGCGGCCGCCACUGAUAAUAGACAUGAGGAUCACCCAUGUAUAAAUCCUCAAUAAGACAGGACCGGGCCAUCUACGU”: the “apparent Kd” value is, setting by setting: under setting [1], 105 nM; under setting [2], 123 nM.
Regarding “UAACAUGAGGAUCACCCAUGUUUGAAGGAACGAGGACCGGUACGGCCGCCACUCGACGAGUGGAUGAGAAGUGGGAUAGUGUGCU”, the “apparent Kd” value under setting [3] was found to be 13.2 nM and the “apparent Kd” value under setting [4] is 13.8 nM.
On the same counts, the results for “ACGUUGUAGUCGGCCGCCACUGUUUUCAUGUUCAACAUGAGGAUCACCCAUGUACCUUUUUUUAUCAGGACCGGGACGUAUUCGA” are 93.2 nM and 40.7 nM.
On the same counts, the results for “GACGCAUGAGUUGUAAAAGCUCAUGGGUCGCGAGGACCGGUACGGCCGCCACUCGGCUGUACAUGAGGAUCACCCAUGUCAGGGU” are 275 nM and 580 nM.
For “UAAACUACACAUGAGGAUCACCCAUGUGGCCGAGGACCGGUACGGCCGCCACUCGUGUGUUAAUAAAAGAACUGCAAGGUUCUGU”, the “apparent Kd” value is, setting by setting: under setting [3], 350 nM; under setting [4], 84 nM.
For the sequence “GGGACUAGAUCGGCCGCCACUGAUGGGACAUGAGGAUCACCCAUGUACGAAGUGAUCCAAUAAAUCAGGACCGGGAUCACUUGUA”, the “apparent Kd” value by setting is: under setting [1], 125 nM; under setting [2], 225 nM.
Take “UAACAUGAGGAUCACCCAUGUAUACUAAGUCGAGGACCGGUACGGCCGCCACUCGAAAUUGAAGAAUUGGCGGUAAAUGUAAGUA”: the “apparent Kd” value under setting [1] is 12.2 nM and the “apparent Kd” value under setting [2] amounted to 12.5 nM.
As to “AUUCAUGGAAACAUGACAUACAUAACCGGUCGAGGACCGGUACGGCCGCCACUCGUUUGGAGGCACAUGAGGAUCACCCAUGUUA”, the “apparent Kd” value by setting is: under setting [3], 23.7 nM; under setting [4], 24.5 nM.
On the same counts, the results for “CGAGUAAGUUCAAUCGAAUAACGGUUUUCGCGAGGACCGGUACGGCCGCCACUCGUGUGAUAUCACACAUGAGGAUCACCCAUGU” are 77.6 nM and 47.4 nM.
Turning to “GUUGGAUACUCGGCCGCCACUGAGAGAGUCAUGUGAACAUGAGGAUCACCCAUGUAAUAUAUAUACAGGACCGGGAGUGUUGUAA”, the “apparent Kd” value under setting [1] amounted to 21.6 nM and the “apparent Kd” value under setting [2] was found to be 16.8 nM.
With “GCUAGGUCAUCGGCCGCCACUAACGAUGGCUCCAACAUGAGGAUCACCCAUGUGCCACAUGCGCAUAGGACCGGGAUGACCUAGC”, the “apparent Kd” value came out at 13 nM under setting [3] and 10.5 nM under setting [4].
For “AGCGCGGUGAUGGUAGCCGGACGCUAGGUACGAGGACCGGUACGGCCGCCACUCGGAGUCCUACGACAUGAGGAUCACCCAUGUA”, the “apparent Kd” value under setting [3] stood at 99.3 nM and the “apparent Kd” value under setting [4] is 46.8 nM.
As for “AAUUAUCAGUCGGCCGCCACUGACACAUGAGGAUCACCCAUGUAAUAUGGGUAAAAUUAACUGAACAGGACCGGGACAAAUGCUA”, the “apparent Kd” value under setting [3] is 381 nM and the “apparent Kd” value under setting [4] came out at 649 nM.
